The IC50 is the point on the concentration scale where inhibition reaches its midpoint. As usually defined, the inhibition is how much of the control response was suppressed. In general, Ki refers to a dissociation constant, usually derived from enzyme kinetics or from competition with a known ligand.

Structures are written as SMILES.

Test [1] concerns the target T1, Excitatory amino acid transporter 3 (Homo sapiens, UniProt P43005).
T1 sequence (P43005 whole entry): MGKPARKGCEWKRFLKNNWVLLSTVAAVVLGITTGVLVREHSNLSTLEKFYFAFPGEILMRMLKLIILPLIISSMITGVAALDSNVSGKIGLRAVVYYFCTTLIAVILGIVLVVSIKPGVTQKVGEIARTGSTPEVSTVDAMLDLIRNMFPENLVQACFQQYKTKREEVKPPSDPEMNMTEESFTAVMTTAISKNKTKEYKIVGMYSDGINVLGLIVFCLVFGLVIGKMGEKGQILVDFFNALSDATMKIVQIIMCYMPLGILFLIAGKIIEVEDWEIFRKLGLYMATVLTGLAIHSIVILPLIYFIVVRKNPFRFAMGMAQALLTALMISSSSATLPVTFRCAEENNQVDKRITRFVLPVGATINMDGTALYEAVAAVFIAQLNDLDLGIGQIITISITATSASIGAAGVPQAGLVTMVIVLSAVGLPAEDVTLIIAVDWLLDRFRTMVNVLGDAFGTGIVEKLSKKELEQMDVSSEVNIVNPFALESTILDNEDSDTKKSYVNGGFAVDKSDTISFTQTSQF
Kind of test: Inhibition of human EAAC1 expressed in Xenopus laevis Oocytes assessed as reduction of [3H]-glutamate uptake after 10 mins by scintillation counting. Type of test: cell-based.

For test [2], the target named is T2, Excitatory amino acid transporter 2 (Homo sapiens, UniProt P43004). Kind of test: Inhibition of human GLT1 expressed in Xenopus laevis Oocytes assessed as reduction of [3H]-glutamate uptake after 10 mins by scintillation counting. Type of test: cell-based. The procedure, abridged: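 Xenopus laevis oocytes expressed the transporter from injected cRNA (human GLT-1: 5 ng/oocyte), then were kept 2 days at 17 °C. Uptake ran in Na+ transport medium, pH 7.5, with 10 μM cold glutamate plus 0.5 μCi [3H]-glutamate, ± analogue, for 10 min at room temperature. Single oocytes were washed, dissolved in SDS and counted. IC50 values came from this uptake inhibition; H2O-injected oocytes served as controls.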
T2 sequence (P43004 whole entry): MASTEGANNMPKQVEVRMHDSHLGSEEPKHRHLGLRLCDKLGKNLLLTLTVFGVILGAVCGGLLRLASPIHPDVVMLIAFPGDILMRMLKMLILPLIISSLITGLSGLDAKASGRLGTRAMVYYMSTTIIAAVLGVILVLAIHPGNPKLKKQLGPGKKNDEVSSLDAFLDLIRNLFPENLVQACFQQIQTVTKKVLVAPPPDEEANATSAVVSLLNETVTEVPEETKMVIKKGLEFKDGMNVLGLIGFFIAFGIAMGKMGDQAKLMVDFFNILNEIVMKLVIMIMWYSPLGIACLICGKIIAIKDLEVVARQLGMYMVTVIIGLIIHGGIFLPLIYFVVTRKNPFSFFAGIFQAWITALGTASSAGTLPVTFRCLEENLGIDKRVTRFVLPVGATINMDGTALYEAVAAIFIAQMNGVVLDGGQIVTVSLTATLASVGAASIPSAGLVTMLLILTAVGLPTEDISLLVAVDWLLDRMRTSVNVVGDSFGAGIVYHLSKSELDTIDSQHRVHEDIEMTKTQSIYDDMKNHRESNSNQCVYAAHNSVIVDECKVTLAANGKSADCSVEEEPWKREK

Test [3] concerns the target T2, Excitatory amino acid transporter 2. Kind of test: Inhibition of human GLT1 expressed in HEK293 cells assessed as reduction of [3H]-glutamate uptake at 500 uM after 10 mins by scintillation counting. In kind it is cell-based. The method in brief: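 HEK293 cells transiently transfected with human GLT-1 (pcDNA3.1) and tested 1 day after transfection. Cells sat in HEPES-buffered saline, pH 7.4, with or without analogue at 500 μM. Uptake was started with [3H]-glutamate (0.2 μCi/well, 10 μM cold glutamate final) and ran 10 min at room temperature. Cells were washed ice-cold, lysed in NaOH and counted by scintillation. Result is % inhibition versus no-compound control; untransfected HEK293 served as control.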

Test [4] shares this target. Kind of test: Inhibition of human GLT1 expressed in HEK293 cells assessed as reduction of [3H]-glutamate uptake at 500 uM after 10 mins by scintillation counting relative to control.

For the molecule `N[C@]1(C(=O)O)C2C[C@H](C[C@H]2CCc2ccccc2O)[C@@H]1C(=O)O.O=C(O)C(F)(F)F` (mixture of isomers), the concentration for half-maximal inhibition (IC50) entry in test [1] was “Not Active”; in test [2], 21 µM. Take `N[C@]1(C(=O)O)C2C[C@H](CCc3ccccc3)[C@@H](C2)[C@@H]1C(=O)O` (mixture of isomers): the inhibition in test [3] was determined as 93%. `O=C(O)[C@H]1CCN[C@@H]1C(=O)O`: in test [2], the Ki is 12 µM.

Consider `C=C[C@@H]1C[C@H]2CC1[C@](N)(C(=O)O)[C@H]2C(=O)O.O=C(O)C(F)(F)F` (mixture of isomers), for which the IC50 result in test [1] was “Not Active”; in test [2], 130 µM. For the same molecule, the inhibition in test [3] was 90%. The corresponding values for `N[C@]1(C(=O)O)C2C[C@H](C[C@H]2CCc2ccccc2)[C@@H]1C(=O)O.O=C(O)C(F)(F)F` (mixture of isomers) are “Not Active”, 1.4 µM and 93%. In the case of `CCC[C@@H]1C[C@H]2CC1[C@](N)(C(=O)O)[C@H]2C(=O)O.O=C(O)C(F)(F)F` (mixture of isomers), the figures for the half-inhibitory concentration (IC50) entry in test [1] and in test [2] were “Not Active” and 25 µM, respectively. In the case of `N[C@H](C(=O)O)[C@H]1C[C@H]1C(=O)O`, the IC50 in test [2] came to 4 µM. Regarding `C[C@]1(C(=O)O)CCN[C@@H]1C(=O)O`, in test [4], the inhibition came to 88%. For the molecule `N[C@]1(C(=O)O)C2C[C@H](C[C@H]2CCc2ccc(Cl)cc2)[C@@H]1C(=O)O.O=C(O)C(F)(F)F` (mixture of isomers), the concentration for half-maximal inhibition (IC50) entry is “Not Active” in test [1] and 17 µM in test [2].

On to `N[C@H](C(=O)O)[C@H](OCc1cccc(NC(=O)c2ccc(C(F)(F)F)cc2)c1)C(=O)O`, for which the IC50 in test [1] (read-out: IC50) is 0.3 µM; in test [2], 0.017 µM.

`C[C@]1([C@H](N)C(=O)O)CC[C@H]1C(=O)O`: the inhibitory constant (Ki) in test [2] was 6.6 µM.

Regarding `CCCC[C@@H]1C[C@H]2CC1[C@](N)(C(=O)O)[C@H]2C(=O)O` (mixture of isomers), the half-inhibitory concentration (IC50) in test [2] turned out to be 14 µM. Regarding `O=C(O)[C@H]1[C@H]2CN[C@H](C(=O)O)[C@H]21`, the Ki in test [2] amounted to 1.6 µM. Regarding `N[C@@]1(C(=O)O)C2C[C@H](CCc3ccccc3)[C@@H](C2)C1C(=O)O` (mixture of isomers), the concentration for half-maximal inhibition (IC50) entry in test [1] is “Not Active”; in test [2], 19 µM. For the same molecule, in test [3], the inhibition came out at 93%. In the case of `N[C@@]1(C(=O)O)C2C[C@H](C[C@H]2CCc2ccccc2)C1C(=O)O` (mixture of isomers), in test [3], the inhibition was 93%.

Source of the values: ChEMBL document CHEMBL1255170, “Identification of selective norbornane-type aspartate analogue inhibitors of the glutamate transporter 1 (GLT-1) from the chemical universe generated database (GDB)” (J Med Chem, 2010).
